M4 antag – CHRM4 antagonism in calcium assay. CHO-hM4 cells, ACh EC80, Fluo-8 calcium fluorescence. inhibition, % at 3 µM. 360,000 compounds, 0.73% hits. AID 624125;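 active = inhibition above its plate's cutoff, the mean inhibition of sample wells plus 3 SD, cut at about 27% in these data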;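 note: 0% = acetylcholine EC80 with DMSO and 100% = DMSO without agonist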
Target sequence (P08173 whole entry, looked up): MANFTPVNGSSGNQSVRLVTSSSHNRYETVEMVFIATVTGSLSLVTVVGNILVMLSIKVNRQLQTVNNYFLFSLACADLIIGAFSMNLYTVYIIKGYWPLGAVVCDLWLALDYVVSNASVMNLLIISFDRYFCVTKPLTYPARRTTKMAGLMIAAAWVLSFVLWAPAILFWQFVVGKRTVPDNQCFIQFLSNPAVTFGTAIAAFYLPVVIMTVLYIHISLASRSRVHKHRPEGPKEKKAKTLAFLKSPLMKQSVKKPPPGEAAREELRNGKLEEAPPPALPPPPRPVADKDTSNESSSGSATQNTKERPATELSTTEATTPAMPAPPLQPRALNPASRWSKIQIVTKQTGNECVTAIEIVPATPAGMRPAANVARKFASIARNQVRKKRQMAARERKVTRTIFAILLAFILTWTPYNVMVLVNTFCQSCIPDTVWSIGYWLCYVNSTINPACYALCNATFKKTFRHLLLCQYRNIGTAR
CHRM5 antagonist – CHRM5 antagonism in calcium assay; CHO-hM5 cells, Fluo-8 calcium fluorescence, ACh EC80; inhibition, % at 3 µM; P08912; 360,000 compounds, 0.59% hits; AID 624040;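 active = inhibition above a per-plate cutoff, the mean of that plate's test compounds plus 3 SD, cut at about 27% in these data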;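 note: 0% = acetylcholine EC80 with DMSO and 100% = DMSO without agonist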
M5 ag – agonists of human muscarinic M5 receptor (CHRM5); 360,000 compounds, 0.19% hits; CHO-K1 hM5 cells, Fluo-8 calcium fluorescence; 0% DMSO wells, 100% maximal acetylcholine response; P08912; activation, % at 3 µM;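 active = activation above the run's mean over test compounds plus 3 SD, cut at about 23% in these data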;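 note: signal is peak over basal fluorescence ratio across the kinetic read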
M5 PAM – potentiates acetylcholine response at human M5 receptor; P08912; CHO-K1 hM5, Fluo-8 calcium, ACh EC20 PAM; 0% = ACh EC20, 100% = ACh EC100; activation, % at 3 µM; 360,000 compounds, 0.3% hits; AID 624038;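 active = activation above the run cutoff, the mean activation of all test compounds plus 3 SD, cut at about 18% in these data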
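Assay system: CHO-K1 hM5 cells. Also added: acetylcholine at EC20 concentration, added after compound. Dosing: 3 µM, single dose. Times: compound preincubation 140 s before EC20 acetylcholine addition. Signal: Fluo-8 calcium fluorescence. Measure: % activation relative to EC20 and EC100 ACh responses. Repeats: singlicate, one well per test compound.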
M4 PAM – CHRM4 positive allosteric modulation; activation, % at 3 µM; P08173; 360,000 compounds, 0.4% hits; AID 624126; CHO-K1 hM4/Gqi5, Fluo-8 calcium fluorescence, ACh EC20; 0% = ACh EC20, 100% = maximal ACh;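 active = activation above its plate's cutoff, the mean activation of sample wells plus 3 SD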
M4 ag – CHRM4 agonism in calcium assay. 360,000 compounds, 0.14% hits. AID 624127. activation, % at 3 µM. CHO-K1 hM4/Gqi5, Fluo-8 calcium fluorescence; vehicle 0%, full acetylcholine response 100%. P08173;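 active = activation above the run mean over all test wells plus 3 SD, cut at about 32% in these data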;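 note: peak over basal fluorescence ratio per well then scaled between controls; 0% = DMSO wells and 100% = acetylcholine at EC100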
An asterisk follows results filed as active. This is a sample that favours compounds with a hit; in the whole collection about 1.9% have one here.

SMILES	M4 antag	CHRM5 antagonist	M5 ag	M5 PAM	M4 PAM	M4 ag
O=C(Nc1ccccc1)N(c1ccccc1)C1C=CS(=O)(=O)C1 (stereo not drawn)	45*	6	-2	-5	-11	-1
CCOC(=O)c1ccc(N)cc1	2	-4	0	-2	-9	0
COc1ccc(-c2cc(C(=O)N3CCCCCC3)c3ccccc3n2)c(OC)c1	9	7	1	-16	-6	12
CCOC(=O)C1CCCN(C(=O)C2c3ccccc3Oc3ccccc32)C1 (stereo not drawn)	16	3	27*	-8	3	20
COc1ccc(S(=O)(=O)Cc2ccc(C(=O)NCCCN(C)c3ccccc3)o2)cc1	28*	8	-3	0	-16	7
O=c1c2cc(NC(=S)N3CCCC3)ccc2nc2n1CCCCC2	1	21	-1	-21	-15	17
FC(F)(F)c1cccc(NC(=S)NCC2COc3ccccc3O2)c1 (stereo not drawn)	8	32*	6	-19	-13	11
CCN(CC(=O)Nc1c(F)cccc1F)C(=O)c1ccc(-n2cncn2)c([N+](=O)[O-])c1	35*	0	4	1	-6	0
O=C(Oc1cccc(Nc2ncnc3ccccc23)c1)c1cccnc1	-1	17	8	-25	-16	15
COC(=O)c1sccc1NC(=O)Nc1cc(C)ccc1OC	-2	7	-3	-1	-2	0
CN1CCN(c2ccncc2S(=O)(=O)N2CCCCC2)CC1	-1	0	-6	-20	-3	1
COc1ccc(NS(=O)(=O)c2ccc(C(=O)N(C)Cc3ccc(C)o3)cc2)cc1	-3	-2	28*	-4	-4	14
COc1ccc(C(=O)Nc2cc(Cl)ccc2OC(=O)c2ccc(OC)cc2)cc1	-1	5	-1	-3	-2	0
CCc1ccc2c(c1)/C(=C/C(=O)c1cccs1)C(=O)N2	23	18	25*	7	-19	5
COc1ccc(CC(=O)NNC(=O)c2ccncc2)cc1	-20	-6	5	4	17	1
Nc1c(C(=O)Nc2nccs2)sc2nc(-c3cccs3)cc(C(F)(F)F)c12	22	34*	22	-12	-17	21
O=C(c1ccc(F)cc1)N1CCN2C(=O)c3ccccc3C12c1ccc(Cl)cc1 (stereo not drawn)	7	47*	-11	-18	-14	-1
COc1ccc(N2C(=O)CC(N3CCN(S(=O)(=O)c4c(F)cccc4F)CC3)C2=O)cc1OC (stereo not drawn)	4	4	0	0	-5	1
CNC(=O)C(=O)Nc1nc(C23CC4CC(CC(C4)C2)C3)cs1	1	-9	-4	19*	3	1
CCCc1nc2sc3c(=O)n(N)cnc3c2c2c1CCCC2	-8	-4	1	21*	12	1
Cc1cccc(C)c1OCC(O)CN(Cc1ccccc1O)C1CCCCC1 (stereo not drawn)	-1	4	-6	2	-6	6
O=C(COC(=O)c1cn(-c2ccccc2)nc1-c1ccccc1)c1cccc([N+](=O)[O-])c1	2	6	1	-3	19	0
O=C(c1cccc(Oc2ccc([N+](=O)[O-])cc2Cl)c1)N1CCOCC1	3	27*	-2	-12	-4	1
COc1ccc(Br)cc1CN1CCCCCCC1	12	10	-7	-11	-13	1
Cc1ccc(C)c(NC(=O)CN(C)C(=O)c2ccccc2OCc2ccc(Cl)cc2)c1	-7	0	-3	2	5	3
SMILES	M4 antag	CHRM5 antagonist	M5 ag	M5 PAM	M4 PAM	M4 ag
COc1ccc2sc(-c3ccc(S(C)(=O)=O)cc3)c(C#CCO)c2c1	6	17	2	-16	-2	7
COC(=O)N1C(=O)[C@](c2ccc(Cl)cc2)(C(C)C)N1C(=O)OC	10	18	4	-18	-8	20
CCN(CC)S(=O)(=O)c1ccc(Cl)c(C(=O)Nc2ccc(Cl)cc2[N+](=O)[O-])c1	25	30*	2	-16	-22	10
CCCCN1C(=O)/C(=C/C=C2\SCCN2C)SC1=S	14	21	40*	-9	-7	21
COc1ccc(NC(=S)N(CCCN2CCCCC2)Cc2cccs2)cc1	40*	12	-7	-18	-38	3
CCCCn1c(N)c(N(CCOC)C(=O)CCNC(=O)c2ccccc2Cl)c(=O)[nH]c1=O	6	-1	-1	5	5	1
OC1(c2cccs2)CN(c2ccc(Cl)cc2)C2=[N+]1CCCS2 (stereo not drawn)	-1	11	-5	3	2	1
CSc1ncc(C(=O)Nc2cccc(Cl)c2)c(C)n1	4	1	-5	-1	-11	1
CCN(CCCNC(=O)CC(C(=O)N1CCc2ccccc21)n1ccnc1)c1cccc(C)c1 (stereo not drawn)	0	-1	-1	0	3	-2
CCOC(=O)/C(=C\C=C1/Sc2cc(OCC)c(OCC)cc2N1CC)C(C)=O	12	13	24*	-12	-5	20
O=C(Nc1ccccc1)C1CCCN(C(=O)c2ccc(Cl)cc2)C1 (stereo not drawn)	-11	-11	6	0	3	4
CCN(CC)Cc1c(C(=O)N/N=C/c2ccc(OCc3ccccc3C)cc2)nnn1-c1nonc1N	4	-7	-2	2	0	0
CC(=O)Nc1ccc(Nc2ccccc2)cc1	-4	-2	1	3	15	2
Cc1ccc(-c2nc(CS(=O)(=O)CC(=O)NC3CC3)c(C)o2)cc1	-1	6	-4	0	4	-1
CCCNC(=S)Nc1cccc(C(F)(F)F)c1	-1	2	1	1	6	1
CCC(CO)NCC#Cc1ccccc1 (stereo not drawn)	40*	7	-6	2	-16	2
CC(=O)SCC[N+](C)(C)C	-1	20	63*	-20	-5	1
CC(C)OC(=O)c1c(NC(=O)CCC(=O)O)sc2c1CCCCC2	16	-1	-2	16	21*	1
O=C(c1ccc(Cl)s1)N1CCN(C23CC4CC(CC(C4)C2)C3)CC1	5	-23	-9	3	-12	0
CCC1CCCCN1CCCNC(=O)Cn1ncc2c(C)n(Cc3ccccc3Cl)c(C)c2c1=O (stereo not drawn)	28*	7	-6	-7	-17	0
